From the EternaBench riboswitch data

System: MS2 coat protein
Experiment: apparent Kd, MS2 coat protein; higher = weaker binding; RNA-MaP array; FMN 200 µM where present
In short: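 The apparent Kd is the median of filtered binding-curve fits, one per cluster, to green signal normalised to red-channel RNA signal and control-cluster median Fmax. The clusters were on Illumina sequencing chips, and stalled E. coli RNA polymerase had transcribed the designs on them. Titration used SNAP-549-labelled MS2 coat protein from 0.7 or 1.5 nM, doubling to 3 µM, without and then with constant ligand, in 100 mM Tris-HCl pH 7.5, 80 mM KCl, 4 mM MgCl2, BSA, DTT, yeast tRNA and Tween-20.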

[1] = designed as: ON switch for flavin mononucleotide, no ligand
[2] = ligand present: flavin mononucleotide, designed as: ON switch for flavin mononucleotide
[3] = designed as: OFF switch for flavin mononucleotide, no ligand
[4] = ligand present: flavin mononucleotide, designed as: OFF switch for flavin mononucleotide

Sequence | apparent Kd [1] [nM] | apparent Kd [2] [nM] | apparent Kd [3] [nM] | apparent Kd [4] [nM]
CGAAUGUAGACAGGAUAUCCUGGACAUGAGGAUCACCCAUGUGCAUAAAAUGGAGAAGGGUCACGGAGGCCCUGUGGGCAGGGU | 44.4 | 9.21 |  | 
CGACAUACGAUGGACGGAAACGUACAUGAGGAUCACCCAUGUAGAAGGCGAUCCGCAACGCGGAUUGAGGAUAUAUACCACACA |  |  | 19.2 | 17.8
CGAGUACAUGAGGAUCACCCAUGUAAUGAAUUGUCAGGAUAUGGAGAUUGAUGACAUGCGCCAGAAGGGACAUCUG | 49.7 | 40.8 |  | 
CGAGUACAUGAGGAUCACCCAUGUUAUGAAUUGUCAGGAUAUGGGUAUUGGUGACAUGCGCCAGAAGGGACGUCUG | 232 | 124 |  | 
CGAUAACAUAGUUAUCCGUAACGGACAUGAGGAUCACCCAUGUAGGAUAUGUUACUCAACGAGUAACAGAAGGACAUGAGUCCU |  |  | 11.8 | 54
CGAUAACAUAGUUAUCCGUAACGUACAUGAGGAUCACCCAUGUAGGAUAUGUUACUAAACUAGUAACAGAAGGACAUGAGUAUU |  |  | 54.9 | 315
CGAUAGGACAGAGGAUAUACACAUGAGGAUCACCCAUGUAAUUACAAUUCUUAAGAUUCUAACAUGUAGAAGGCUGUCCUAUCG |  |  | 40.2 | 19.3
CGAUAGGACAGAGGAUAUACACAUGAGGAUCACCCAUGUGAUUACAACUCUUAAGAUUCAAACAUGUAGAAGGCUGUCCUAUCG |  |  | 11.9 | 30.4
CGAUAGGACAGAGGAUAUACACAUGAGGAUCACCCAUGUGAUUUCGGCGCGAAAGCGCCAAACAUGUAGAAGGCUGUCCUAUCG |  |  | 11.3 | 4.89
CGAUAUAUGAAGGGCGAACGCGCACAUGAGGAUCACCCAUGUAGAAGGCGAUCCGCAACGCGGAUCGAGGAUAUAUAGUAUACA |  |  | 37 | 33.8
CGAUAUGAUAGAGGAUAUGUAAUACAUGAGGAUCACCCAUGUUACAUGGGAAUUAUAAAUAAUUAACAGAAGGCUAUUCUAUCG |  |  | 63.8 | 177
CGAUAUUAUGCAGGAUAUCUCCCUUGAAUGAGGAGAGAAGGGCAUAGGGAGACAUAAGCCUUAUUACAUGAGGAUCACCCAUGU |  |  | 9.67 | 8.35
CGAUAUUAUGCAGGAUAUCUUCCUUGAAUGAGGAGAGAAGGGCAUAGGGAGACAUAAGCCUUAUUACAUGAGGAUCACCCAUGU |  |  | 10.7 | 8.83
CGAUGACAAAGUCAUCGAAUACGAACAUGAGGAUCACCCAUGUAGGAUAUGCUACUCAAAGAGUAGCAGAAGGACAUGUGUCUU |  |  | 31.4 | 154
CGAUGACACAGUCAUCCAAUACGAACAUGAGGAUCACCCAUGUAGGAUAUGGUACUCACAGAGUAGCAGAAGGACAUGUGCCUU |  |  | 72.8 | 158
CGAUGAGGUGUGAGGAUAUCGUGUUCGAAAGAACGUGAGAAGGCACAUGAGGAUCACCCAUGUCAACCUUGUCG |  |  | 17.3 | 15.6
CGAUGGCAUGUAGGAUAUCGAGCUCAAAGAGCUCGAGAAGGACAUGAGGAUCACCCAUGUCGUCACAGACAGUGACGGCUAUCG |  |  | 24.4 | 133
CGAUGGCAUGUAGGAUAUCGAGCUCAAAGAGCUCGAGAAGGACAUGAGGAUCACCCAUGUGCACACAGACAGUGUGCGCUAUCG |  |  | 37 | 181
CGAUGGUAGACAGGAUAUCGACCGGGAUACUAUGAAGACUAUAAACACAUGAGGAUCACCCAUGUCGAGAAGGGUCUCACAGCG |  |  | 37.1 | 60.9
CGCAACAUACAGAAGGAGUAAAUUAGAAGUGUACUAGGAUAUGUUUACAUGAGGAUCACCCAUGUCGAUUGGGUUUUAGUUGCG |  |  | 489 | 251
CGCAACUCAGAUCUUUUGAACAUGAGGAUCACCCAUGUAUUGAGAAGGAGGAAGAAGAGAGAUUCCUAGGAUAUCAGAGUUGCG |  |  | 5.95 | 5.81
CGCAACUCUGCACAGGUCAACAUGAGGAUCACCCAUGUAUUGAGAAGGAGGAAGAAGAGAGAUUCCUAGGAUAUCAGAGUUGCG |  |  | 6.45 | 6.74
CGCAAGUAUACAUGAGGAUCACCCAUGUCAGAAAGGGUAAUCAGAAGGUACAAUUAGAGAUAGAGUAAGGAUAUGAAAUUUGCG | 750 | 274 |  | 
CGCAAGUAUACAUGAGGAUCACCCAUGUCAGAAAGGGUAAUCAGAAGGUACUAUUAGAGAUAGAGUAAGGAUAUGAAAUUUGUG | 399 | 110 |  | 
CGCACUGAUAGAGGAUAUGUUGUACAUGAGGAUCACCCAUGUGUUUUUGUAUCAAUAUUUGUGAAACAGAAGGCUAUUAGUGCG |  |  | 7.58 | 5.65
CGCAUGCGUAGUAUUAGUUGUUGACAGGAUAUGACAUGAGGAUCACCCAUGUGUAUUAAGAAGUGUCAGAAGGGUCUCGUUGCG |  |  | 6.53 | 9.73
CGCCGCACCAGCCGGCGGCAGGGUCAGGAUAUACAUGAGGAUCACCCAUGUGAACGGUGCCCAAUGUAGAAGGGACGAAGAGAC |  |  | 20.5 | 32.6
CGCCUGCGUAGAAUUAGCAGCUGACAGGAUAUGACAUGAGGAUCACCCAUGUGAAUUAAGAAGAGUCAGAAGGGUCACGACGCG |  |  | 9.4 | 10.8
